Assay results from ChEMBL document CHEMBL4627320, “Discovery of CRBN E3 Ligase Modulator CC-92480 for the Treatment of Relapsed and Refractory Multiple Myeloma” (J Med Chem, 2020).
pIC50: −log10 of the molar value. ≈ marks a conversion by molar mass, not a printed value. Calls of active or inactive are those of the source. The rule behind the calls is not given here.

Key:
[1] = biological target: Protein cereblon/DNA damage-binding protein 1 (Homo sapiens, UniProt Q96SW2); test: Displacement of Cy5-conjugated CELMoD from N-terminal 6-His tagged CRBN (1 to 442 residues) (unknown origin)/DDB1 (1 to 1140 residues) (unknown origin) incubated for 10 mins by FRET assay; assay type: protein assay
[2] = Cmax in Sprague-Dawley rat at 10 mg/kg, po; assay type: ADME, organism-based; parameters: dose 10 mg/kg, route oral; conditions: in vivo
Outline: (§1)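 Sprague-Dawley rats given 10 mg/kg orally as a suspension in 0.5% CMC / 0.25% Tween-80 / water; plasma exposure followed.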

[3] = AUC (0 to infinity) in monkey at 3 mg/kg, po; assay type: ADME, organism-based, Macaca mulatta; parameters: dose 3 mg/kg, route oral, time infinity; conditions: rhesus monkey, in vivo
[4] = AUC (0 to infinity) in Sprague-Dawley rat at 10 mg/kg, po; assay type: ADME, organism-based; parameters: dose 10 mg/kg, route oral, time infinity; conditions: in vivo; outline: as §1
[5] = Drug metabolism in assay cell medium assessed as compound racemization measured within 24 hrs; assay type: physicochemical
Outline: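 Compound held in the same cell medium used for the H929 R10-1 antiproliferation assay; enantiomer levels followed by chiral monitoring over 24 h.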

[6] = Drug metabolism in monkey assessed as compound racemization at 3 mg/kg, po relative to compound AUC; assay type: ADME, organism-based, Macaca mulatta; conditions: rhesus monkey, in vivo
[7] = Cmax in monkey at 3 mg/kg, po; assay type: ADME, organism-based, Macaca mulatta; parameters: dose 3 mg/kg, route oral; conditions: rhesus monkey, in vivo
[8] = Antitumor activity against human NCI-H929-1051 cells xenografted in CB17 SCID mouse assessed as reduction in tumor volume at 3 mg/kg, po qd for 21 days measured post last dose by caliper method relative to control; assay type: functional; parameters: scale not given: the % may be the effect or the level left
Outline: (§2)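 Female CB17 SCID mice, 6-8 weeks old, were inoculated subcutaneously with 10×10⁶ NCI-H929-1051 cells, which had been expanded in 10 μM lenalidomide. At about 150 mm³ the mice were randomized (n=8-10/group) and dosed orally once daily for 21 days, with a vehicle control group. Tumors were measured by caliper twice weekly and volume was taken as width²×length/2. Final volumes were taken after the last dose. Data are mean ± SEM.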

[9] = Efflux ratio of permeability across apical to basolateral side in human Caco2 cells; assay type: ADME, cell-based; conditions: Caco-2
[10] = Antitumor activity against human NCI-H929-1051 cells xenografted in CB17 SCID mouse assessed as reduction in tumor volume at 10 mg/kg, po qd for 21 days measured post last dose by caliper method relative to control; assay type: functional; parameters: scale not given: the % may be the effect or the level left; outline: as §2
[11] = species: Homo sapiens; test: Induction of apoptosis in lenalidomide-resistant human H929-R10-1 cells assessed as caspase3 induction at 1 nM measured over 150 hrs by live cell imaging analysis; assay type: functional
Outline: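 Lenalidomide-refractory H929 R10-1 cells treated at 1 nM to 1 μM; caspase-3 induction quantified by live cell imaging over 150 h.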

[12] = species: Homo sapiens; test: Induction of apoptosis in lenalidomide-resistant human H929-R10-1 cells assessed as increase in cleaved PARP level after 72 hrs by Western blot analysis; assay type: functional
Outline: (§3)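 H929 R10-1 cells treated with DMSO or compound (1–100 nM) for 72 h, washed in PBS, lysed in NP-40/Tris pH 8 buffer with protease and phosphatase inhibitors; clarified lysates immunoblotted for p27, cleaved caspase-1, -3, -7 and cleaved PARP, with β-tubulin, using fluorescent secondary antibodies.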

[13] = Metabolic stability in human liver S9 fraction assessed as parent compound remaining after 60 mins; assay type: ADME, subcellular; conditions: read-out: Stability
Outline: (§4)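 Compound incubated with human or rat liver S9 fraction; percent parent remaining at 60 min.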

[14] = Oral bioavailability in Sprague-Dawley rat at 10 mg/kg; assay type: ADME, organism-based; conditions: in vivo; outline: as §1
[15] = species: Homo sapiens; test: Induction of apoptosis in lenalidomide-resistant human H929-R10-1 cells assessed as increase in cleaved caspase3 level at 1 to 100 nM after 72 hrs by Western blot analysis; assay type: functional; outline: as §3
[16] = species: Homo sapiens; test: Induction of apoptosis in lenalidomide-resistant human H929-R10-1 cells assessed as increase in cleaved caspase1 level at 1 to 100 nM after 72 hrs by Western blot analysis; assay type: functional; outline: as §3
[17] = Metabolic stability in rat liver S9 fraction assessed as parent compound remaining after 60 mins; assay type: ADME, subcellular; conditions: read-out: Stability; outline: as §4
[18] = Solubility of the compound at pH 5; assay type: physicochemical; conditions: buffer
[19] = Tmax in Sprague-Dawley rat at 10 mg/kg, po; assay type: ADME, organism-based; conditions: in vivo; outline: as §1
[20] = Antitumor activity against human NCI-H929-1051 cells xenografted in CB17 SCID mouse assessed as reduction in tumor volume at 1 mg/kg, po qd for 21 days measured post last dose by caliper method relative to control; assay type: functional; parameters: scale not given: the % may be the effect or the level left; outline: as §2
[21] = species: Homo sapiens; test: Induction of apoptosis in lenalidomide-resistant human H929-R10-1 cells assessed as p27 stabilization at 1 to 100 nM after 72 hrs by Western blot analysis; assay type: functional; outline: as §3
[22] = species: Homo sapiens; test: Induction of apoptosis in lenalidomide-resistant human H929-R10-1 cells assessed as increase in cleaved caspase7 level at 1 to 100 nM after 72 hrs by Western blot analysis; assay type: functional; outline: as §3
[23] = Clearance in Sprague-Dawley rat at 2 mg/kg, iv; assay type: ADME, organism-based; conditions: in vivo

## N#Cc1ccc(N2CCN(Cc3ccc(COc4cccc5c4CN([C@@H]4CCC(=O)NC4=O)C5=O)cc3)CC2)c(F)c1
[1]
  pIC50: 5.35
[2]
  Cmax: 60 nM
[3]
  AUC(0-inf): 0.1 µM·h
[4]
  AUC(0-inf): 0.5 µM·h
[5]
  Drug metabolism: Metabolite_Detected
[6]
  Drug metabolism: < 9%
[7]
  Cmax: 16 nM

## N#Cc1ccc(N2CCN(Cc3ccc(COc4cccc5c4CN([C@H]4CCC(=O)NC4=O)C5=O)cc3)CC2)c(F)c1 [MEZIGDOMIDE]
[8]
  Activity: 83.8%
[1]
  pIC50: 7.52
[2]
  Cmax: 3200 nM
[9]
  efflux ratio: 1
[10]
  Activity: 85.7%
[11]
  Activity: Active
[12]
  Activity: Active
[3]
  AUC(0-inf): 1.1 µM·h
[13]
  remaining at 1 h: 99%
[4]
  AUC(0-inf): 16.4 µM·h
[5]
  Drug metabolism: Metabolite_Detected
[14]
  bioavailability: 38%
[15]
  Activity: Active
[16]
  Activity: Active
[17]
  remaining at 1 h: 100%
[18]
  solubility: 90 µg/mL (≈ 159 µM)
[19]
  Tmax: 48 min
[7]
  Cmax: 220 nM
[20]
  Activity: 75.3%
[21]
  Activity: Active
[22]
  Activity: Active
[23]
  clearance: 6.8 mL/min/kg
